A selection: hits, their analogues and other compounds. The true share with any hit is near 2.2%.
FGF22 binding: binders of human FGF22 protein, primary screen, FGF22 synaptogenesis inhibitor project, biophysical, thermal shift, single point; recombinant FGF22 thermal shift, SYPRO orange fluorescence; percent of sucrose octasulfate shift, DMSO zero; 1.5% of 340,000 active; Fibroblast growth factor 22 (Homo sapiens), Q9HCT0; activity (Tm shift, normalised), % at 9.99 µM; AID 651658, 2012;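 active = mean Tm shift, scaled 0 neutral to 100 positive control, at about 1.3% or above, every replicate too, limit read from the data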
Target sequence (Q9HCT0 whole entry, looked up): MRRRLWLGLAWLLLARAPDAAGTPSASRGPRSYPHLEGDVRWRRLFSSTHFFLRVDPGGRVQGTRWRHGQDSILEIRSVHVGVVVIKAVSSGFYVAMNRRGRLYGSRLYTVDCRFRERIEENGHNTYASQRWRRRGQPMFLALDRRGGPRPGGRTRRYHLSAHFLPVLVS
PGC1a acetyl inh: inhibitors of PGC1a acetylation signal, primary screen, cell-based, U2OS, AlphaScreen, inhibitor mode; AlphaScreen anti-acetyl-lysine; with virally co-expressed GCN5 acetyltransferase; inhibition, % at 15.6 µM; 0.17% of 350,000 active;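 active = every replicate shows inhibition of at least 40%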;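 also: 0% = neutral control wells and 100% = positive control wells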
ERAP1 HTS inh: human ERAP1 aminopeptidase inhibitors, primary screen, biochemical, single point, plate reader. Endoplasmic reticulum aminopeptidase 1 (Homo sapiens), Q9NZ08. recombinant ERAP1, Leu-AMC fluorescence, 60 min. inhibition, % at 10.7 µM. 0.15% of 340,000 active. AID 652197, 2013;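 active = mean replicate inhibition of at least 30%, or all replicates individually reaching that 30% level; inactive = mean below 30% and not every replicate reaching it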;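 also: 0% = neutral control wells and 100% = L-leucinethiol positive control wells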
SIRT5 inh: SIRT5 desuccinylase inhibitors, primary screen, biochemical, fluorescence imaging, single point, set 5. Purified SirT5, succinyl-peptide AMC, trypsin-coupled fluorescence. NAD-dependent protein deacylase sirtuin-5, mitochondrial (Homo sapiens), Q9NXA8. 1.1% of 330,000 active. inhibition, % at 15 µM; in the data active = inhibition above about 15%
Target sequence (Q9NXA8 whole entry, looked up): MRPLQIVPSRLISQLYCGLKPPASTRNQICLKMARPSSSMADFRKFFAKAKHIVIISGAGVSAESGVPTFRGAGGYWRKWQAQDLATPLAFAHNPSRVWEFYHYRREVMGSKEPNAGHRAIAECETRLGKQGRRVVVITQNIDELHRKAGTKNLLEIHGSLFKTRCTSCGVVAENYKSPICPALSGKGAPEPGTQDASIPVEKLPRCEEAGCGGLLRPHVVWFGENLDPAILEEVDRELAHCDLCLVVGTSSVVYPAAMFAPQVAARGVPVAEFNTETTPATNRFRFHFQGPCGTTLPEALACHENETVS
FN deposition inh: inhibitors of fibronectin matrix deposition, primary screen, AH1F cells, Alexa488-fibronectin fluorescence, plate reader | 0.086% of 350,000 active | AH1F fibroblasts, overnight | inhibition, % at 12.6 µM;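 active = mean inhibition across replicates of 30% or more, regardless of how many single replicates reach that level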;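 also: positive control wells lacked labelled fibronectin entirely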
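Material: AH1F fibroblasts assembling fluorescent fibronectin matrix; amount: 10000 AH1F cells/well; medium: DMEM, 2% serum; reagent: Alexa488-fibronectin, 24 nM final in well; dosing: single compound dose, delivered by pin transfer; incubation: 1 h adhesion, overnight exposure; detection: fluorescence after three HBSS washes, excitation 485 nm, emission 525 nm; measure: fibronectin deposition inhibition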
Active calls of the source: *; · = no result given.

SMILES	FGF22 binding	PGC1a acetyl inh	ERAP1 HTS inh	SIRT5 inh	FN deposition inh
CC1(C)Cc2c(sc(NC(=O)C3CC(Cl)=CCC3C(=O)O)c2C#N)CO1 (stereo not given)	43*	11	-10	-4	-4
Cc1ccc2c(c1)CO[C@@]21O[C@H](CCO)C[C@H](O)[C@H]1O	0	4	7	23*	·
O=C(N[C@H]1CC[C@H](CCNC(=O)c2ccccc2F)O[C@H]1CO)c1cnccn1	0	-4	2	4	-12
CCN(CC)c1ccc(S(=O)(=O)N2CCOCC2)cc1NC(=O)CNCc1ccccc1	0	·	-4	-2	-12
COCC(=O)Nc1ccc2c(c1)[C@@H]1C[C@H](CC(=O)NCc3ccc(-c4ccccc4)cc3)O[C@@H](CO)[C@@H]1O2	0	-2	-3	-1	·
CCCn1c(SCC(=O)Nc2cc(Cl)ccc2Cl)n[nH]c1=O	43*	-6	3	-2	0
N#Cc1c(Nc2ccc(F)cc2)sc(C(=O)c2ccc(F)cc2)c1N	0	-22	11	0	·
Nc1nccc(N2CCCCC2)n1	0	·	-3	-7	5
O=C(NCc1ccc2c(c1)OCO2)c1nc(S(=O)(=O)Cc2ccccc2F)ncc1Cl	0	·	-4	-1	33*
CCOc1cc(N2CCOCC2)c(OCC)cc1NC(=O)c1ccc(OC(C)C)cc1	43*	-15	0	-2	2
CC1CCCCN1CCCNC(=O)Cn1c(=O)c2cccn2c2ccccc21 (stereo not given)	0	-3	3	21*	2
C[C@@H]1CN([C@@H](C)CO)C(=O)c2cc(C3=CCCC3)cnc2O[C@H]1CN(C)C(=O)c1ccc2c(c1)OCO2	0	-6	4	3	·
CCOC(=O)c1cnc2ccc(OCC)cc2c1NCCCN1CCOCC1	0	13	9	27*	-4
O=C(CSc1nnc(-c2cccc(S(=O)(=O)N3CCCC3)c2)n1-c1ccccc1)Nc1ccc(C(=O)O)cc1	0	14	0	0	1
CC(=O)N1CCN(C(=O)COc2ccccc2C(=O)Nc2ccccc2)CC1	43*	7	1	-3	12
Cc1ccccc1C(=O)N1CCC(C(=O)N(CC(C)C)c2c(N)n(CC(C)C)c(=O)[nH]c2=O)CC1	0	1	1	2	-9
CO[C@H]1CN(C)C(=O)c2cccc(C#N)c2OC[C@H]2O[C@H](CC[C@H]2OC)CCN(C)C(=O)[C@@H]1C	0	-2	4	1	-9
COc1cc(CCc2ccccc2)c(C(=O)O)c(O)c1C/C=C(/C)CCC=C(C)C	1	23	·	32*	-6
O=C1CN(S(=O)(=O)Cc2ccccc2)C[C@@H]2[C@@H](c3ccc(C#CCC4CCCC4)cc3)[C@@H](CO)N12	·	-16	0	6	·
CCCCn1cnc2c(c(-c3ccccc3)c(-c3ccccc3)n2Cc2ccco2)c1=N	0	-24	-1	1	39*
Cc1ccc(S(=O)(=O)N(C)C[C@@H]2OCCCC[C@H](C)Oc3ccc(NC(=O)Nc4ccccc4)cc3C(=O)N([C@H](C)CO)C[C@H]2C)cc1	0	-18	1	3	6
CCC/C(=C1/c2ccccc2C(=O)N1c1ccccc1)c1ccc2c(c1)OCO2	0	-19	0	·	-2
N#CC1=C(SCC(=O)NC23CC4CC(CC(C4)C2)C3)NC(=O)C(C#N)C12CCCCC2 (stereo not given)	1.9*	-6	-4	2	·
COc1ccc(NC(=S)NC23CN4CN(CN(C4)C2)C3)c(OC)c1	44*	·	2	-2	5
Cc1sc(NC(=O)c2ccco2)c(CN2CCN(c3ccc(F)cc3)CC2)c1C	·	·	0	-7	-3
SMILES	FGF22 binding	PGC1a acetyl inh	ERAP1 HTS inh	SIRT5 inh	FN deposition inh
CC(C)(C)c1ccc(C#C[C@@H]2C=C[C@H](O)[C@@H](COC(=O)Nc3ccccc3)O2)cc1	45*	·	-2	·	3
COc1ccc(NC(=O)CN(C)CC(=O)Nc2sc3c(c2C(N)=O)CCC3)cc1	1	-9	2	4	4
Cc1[nH]nc2c1C(c1cccs1)C1=C(CCCC1=O)N2 (stereo not given)	43*	·	2	-5	-14
COc1ccc(CSCC(=O)N/N=C/c2ccc(OCC(=O)NCc3ccco3)cc2)cc1	·	-10	·	·	·
COCCNC(=O)C[C@@H]1C[C@H]2c3cc(NC(=O)Nc4ccccc4)ccc3O[C@H]2[C@H](CO)O1	-1	5	-2	6	-6
COc1cc(N2CCCC2)ccc1C=O	44*	2	5	6	-6
O=C(CCCN1C(=O)/C(=C/c2ccccc2)SC1=S)Nc1ccccc1O	0	8	2	-2	0
Cc1cccc(OCC(=O)NCC(=O)N/N=C/c2ccccc2)c1	43*	4	-4	-8	5
CN(C)N1C(N)=C(C#N)C(c2ccccc2)C2=C1CCCC2=O (stereo not given)	43*	7	4	0	-2
CC(C)CC#Cc1cnc2c(c1)C(=O)N([C@H](C)CO)C[C@@H](C)[C@@H](CN(C)C(=O)c1cnccn1)O2	0	5	4	-4	-7
COc1ccc(C=Nc2ccc3[nH]ncc3c2)c(O)c1	43*	15	0	-1	4
CCOC(=O)c1c(C)[nH]c(C)c1S(=O)(=O)NCC1CCN(Cc2cccc(Cl)c2)CC1	0	9	0	16*	-7
O=C(c1cc(COc2ccc(F)cc2F)on1)N1CC[C@@H]2CCCC[C@H]2C1	0	·	-1	-3	3
CC(C)NC(=O)Nc1ccc2c(c1)C(=O)N([C@@H](C)CO)C[C@H](C)[C@@H](CN(C)S(=O)(=O)c1ccc(F)cc1)OCCCC[C@H](C)O2	0	-8	2	-6	·
CCOCCCNc1nc2nc3ccc(C)cn3c(=O)c2cc1C(=O)NCC1CCCO1 (stereo not given)	0	-6	57*	-89	2
COc1ccc(S(=O)(=O)Nc2ccc3c(c2)C(=O)N([C@H](C)CO)C[C@@H](C)[C@@H](CN(C)S(=O)(=O)c2ccc(Cl)cc2)O3)cc1	0	0	-1	20*	-8
C[C@@H]1CCCCO[C@@H](CN(C)S(=O)(=O)c2cccs2)[C@H](C)CN([C@H](C)CO)C(=O)c2cc(NC(=O)Nc3ccc(F)cc3)ccc2O1	0	1	-3	17*	·
CC(C)[C@@H](C)NC(=O)N(C)C[C@H]1OCc2ccccc2-c2ccccc2C(=O)N([C@@H](C)CO)C[C@H]1C	0	-3	0	-2	0
C[C@H]1CN([C@@H](C)CO)S(=O)(=O)c2ccc(C#CCN(C)C)cc2O[C@@H]1CN(C)S(C)(=O)=O	0	-7	2	-1	·
COc1ccc(CNC(=O)C[C@H]2C=C[C@@H](NS(=O)(=O)c3cccc(OC)c3)[C@@H](CO)O2)cc1	0	-5	1	-2	·
